Results from different studies.
Compare with care: the assays were run in different laboratories. pIC50: −log10 of the molar value.
Effect on: cell growth or viability

| SMILES | cell line | assay | setting | pIC50 |
| --- | --- | --- | --- | --- |
| Cc1nn(-c2ccc(S(=O)(=O)N3CCN(C)CC3)cc2)c2nn3nnnc3nc12 | HT-29 | MTT | – | 7.10 |
| O=c1c2cc(Cl)ccc2nc(-c2ccccc2)n1N=Cc1ccc(F)cc1 | LLC-PK1 | MTT | 72 h | 4.06 |
| NS(=O)(=O)c1ccc(-n2nc(C(=O)NN=Cc3ccccc3O)cc2-c2ccccc2)cc1 | HT-29 | fluorescence | 48 h | 4.70 |
| CN1CCC(NC2CCc3[nH]c4c(C(N)=O)ccc(-c5ccccc5Cl)c4c3C2)CC1 (centres unmarked) | SU-DHL-4 | – | 96 h | 7.65 |
| CC(=O)OC[C@H]1O[C@@H]([S-])[C@H](OC(C)=O)[C@@H](OC(C)=O)[C@@H]1OC(C)=O.CCP(CC)CC.[Au+] | IMR-90 | MTT | 48 h | 5.28 |
| Nc1cccc2c1C(=O)N(C1CCC(=O)NC1=O)C2=O (centres unmarked) | SU-DHL-4 | CCK-8 | 7 days | < 4.70 |
| O=C(CCSSc1ccccc1/C=N/NC(=O)c1ccccc1)OC[C@H]1OC(O)[C@H](O)[C@@H](O)[C@@H]1O (some centres unmarked) | A2780 | MTT | – | 4.64 |
| COc1cc(C=NNC(=O)c2cc(-c3ccccc3)n(-c3ccc(S(N)(=O)=O)cc3)n2)cc(OC)c1OC | HT-29 | fluorescence | 48 h | 4.58 |
| O=C(NO)c1ccc(N2CCN(Cc3c[nH]c4ccccc34)CC2)cc1 | LLC-PK1 | – | 48 h | 4.88 |
| COc1cccc(-c2cc(NCc3ccc4c(c3)OCO4)nc(N)n2)c1 | A2780 | – | 72 h | 7.05 |
| CCOc1ccc(C=Nn2c(-c3ccccc3)nc3ccc(Cl)cc3c2=O)cc1 | LLC-PK1 | MTT | 72 h | 3.87 |
| CC(=NNC(=O)c1cc(-c2ccccc2)n(-c2ccc(S(N)(=O)=O)cc2)n1)c1ccc(C)cc1 | HT-29 | fluorescence | 48 h | 4.66 |
| O=c1c2cc(Cl)ccc2nc(-c2ccccc2)n1N=Cc1ccccc1O | LLC-PK1 | MTT | 72 h | 4.12 |
| COc1cccc2c1C(=O)c1c(O)c3c(c(O)c1C2=O)C[C@@](O)(C(=O)CO)C[C@@H]3O[C@H]1C[C@H](N)[C@H](O)[C@H](C)O1 | LLC-PK1 | – | 48 h | 5.63 |
| O=c1c2cc(Cl)ccc2nc(-c2ccccc2)n1N=Cc1ccco1 | LLC-PK1 | MTT | 72 h | 3.81 |
| NS(=O)(=O)c1ccc(-n2nc(-c3nnc(CCl)o3)cc2-c2ccccc2)cc1 | HT-29 | fluorescence | 48 h | 4.53 |
| CC(=O)O[C@H]1C(=O)[C@@]2(C)[C@H]([C@H](OC(=O)c3ccccc3)[C@]3(O)C[C@H](OC(=O)[C@H](O)[C@@H](NC(=O)c4ccccc4)c4ccccc4)C(C)=C1C3(C)C)[C@]1(OC(C)=O)CO[C@@H]1C[C@@H]2O | LLC-PK1 | MTT | 72 h | 5.88 |
| Cc1ccc(S(=O)(=O)n2cc(CN3CCN(c4ccc(C(=O)NO)cc4)CC3)c3ccccc32)cc1 | LLC-PK1 | – | 48 h | 5.05 |
| NS(=O)(=O)c1ccc(-n2nc(-c3nnc(S)o3)cc2-c2ccccc2)cc1 | HT-29 | fluorescence | 48 h | 4.40 |
| O=c1c2cc(Cl)ccc2nc(-c2ccccc2)n1N=Cc1cccc([N+](=O)[O-])c1 | LLC-PK1 | MTT | 72 h | 3.83 |
